The assay addresses T1, Dual specificity protein phosphatase 22 (Homo sapiens, UniProt Q9NRW4).
T1 sequence (Q9NRW4 whole entry): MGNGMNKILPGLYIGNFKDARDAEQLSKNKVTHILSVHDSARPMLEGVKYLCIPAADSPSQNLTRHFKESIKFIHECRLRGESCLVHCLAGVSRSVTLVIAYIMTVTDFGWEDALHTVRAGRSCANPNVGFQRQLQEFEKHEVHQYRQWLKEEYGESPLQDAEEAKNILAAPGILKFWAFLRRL
Briefly: Inhibition of GST-tagged human recombinant JSP1. In a few lines: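 Fluorescence kinetic phosphatase assay: 30 nM purified recombinant GST-fused human JSP-1 in 50 mM Bis-Tris pH 6.5, 1 mM EDTA, 1 mM DTT, with 10 µM OMFP as substrate. Hydrolysis followed continuously at excitation 485/emission 535 nm for 3 min; initial rate taken from the linear region of the kinetic curve.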

By IC50 is commonly meant the concentration that gives 50% inhibition. With `Cc1ccc(-c2nc3ccc(NC(=O)N4CCCC(C(=O)NC5CCCC5)C4)cc3nc2-c2ccc(C)cc2)cc1` (stereo not drawn), the half-maximal inhibitory concentration (IC50) is over 40 µM.

As for `CN(C)C(=O)C1CCCN(C(=O)Nc2ccc3nc(-c4ccco4)c(-c4ccco4)nc3c2)C1` (stereo not drawn), the IC50 was over 40 µM.

Consider `CCN(CC)C(=O)C1CCCN(C(=O)Nc2ccc3nc(-c4ccc(C)cc4)c(-c4ccc(C)cc4)nc3c2)C1` (stereo not drawn), for which the IC50 is over 40 µM.

On to `CCCCN(C)C(=O)C1CCCN(C(=O)Nc2ccc3nc(-c4ccco4)c(-c4ccco4)nc3c2)C1` (stereo not drawn), for which the IC50 came to 5.55 µM.

With `CCN(CC)C(=O)C1CCCN(C(=O)Nc2ccc3nc(-c4ccccc4)c(-c4ccccc4)nc3c2)C1` (stereo not drawn), the IC50 is over 40 µM.

Consider `CC(C)(C)NC(=O)C1CCCN(C(=O)Nc2ccc3nc(-c4ccco4)c(-c4ccco4)nc3c2)C1` (stereo not drawn), for which the half-maximal inhibitory concentration (IC50) was 8.05 µM.

For `CCN(CC)C(=O)C1CCCN(C(=O)Nc2ccc3nc(-c4ccco4)c(-c4ccco4)nc3c2)C1` (stereo not drawn), the IC50 came out at 12 µM.

Regarding `O=C(NC1CCCCC1)C1CCCN(C(=O)Nc2ccc3nc(-c4ccco4)c(-c4ccco4)nc3c2)C1` (stereo not drawn), the IC50 is 2.25 µM.

As for `CCN(CC)C(=O)C1CCCN(C(=O)Nc2ccc3nc(-c4ccc(F)cc4)c(-c4ccc(F)cc4)nc3c2)C1` (stereo not drawn), the IC50 was over 40 µM.

`O=C(Nc1ccc2nc(-c3ccccc3)c(-c3ccccc3)nc2c1)N1CCCC(C(=O)N2CCCCC2)C1` (stereo not drawn): the IC50 was over 40 µM.

In the case of `COc1nc2ccc(NC(=O)N3CCCC(C(=O)N4CCCCC4)C3)cc2nc1OC` (stereo not drawn), the IC50 is over 100 µM.

On to `O=C(NC1CCCC1)C1CCCN(C(=O)Nc2ccc3nc(-c4ccco4)c(-c4ccco4)nc3c2)C1` (stereo not drawn), for which the IC50 stood at 3.02 µM.

Take `CC(C)NC(=O)C1CCCN(C(=O)Nc2ccc3nc(-c4ccco4)c(-c4ccco4)nc3c2)C1` (stereo not drawn): the IC50 was over 40 µM.

For the compound `O=C(Nc1ccc2nc(-c3ccc(Br)cc3)c(-c3ccc(Br)cc3)nc2c1)N1CCCC(C(=O)N2CCCC2)C1` (stereo not drawn), the IC50 is over 40 µM.

In the case of `CCNC(=O)C1CCCN(C(=O)Nc2ccc3nc(-c4ccco4)c(-c4ccco4)nc3c2)C1` (stereo not drawn), the IC50 is over 40 µM.

Take `CCCCNC(=O)C1CCCN(C(=O)Nc2ccc3nc(-c4ccco4)c(-c4ccco4)nc3c2)C1` (stereo not drawn): the IC50 was 2.79 µM.

As for `O=C(NC1CCCCC1)C1CCCN(C(=O)Nc2ccc3nc(-c4ccc(F)cc4)c(-c4ccc(F)cc4)nc3c2)C1` (stereo not drawn), the half-inhibitory concentration (IC50) was over 40 µM.

With `CCCCN(CC)C(=O)C1CCCN(C(=O)Nc2ccc3nc(-c4ccco4)c(-c4ccco4)nc3c2)C1` (stereo not drawn), the IC50 stood at 2.35 µM.

Take `CCN(CC)C(=O)C1CCCN(C(=O)Nc2ccc3nc(-c4ccc(Br)cc4)c(-c4ccc(Br)cc4)nc3c2)C1` (stereo not drawn): the IC50 is over 40 µM.

On to `COc1nc2ccc(NC(=O)N3CCCC(C(=O)NC4CCCCC4)C3)cc2nc1OC` (stereo not drawn), for which the IC50 is over 100 µM.

`O=C(Nc1ccc2nc(-c3ccco3)c(-c3ccco3)nc2c1)N1CCCC(C(=O)N2CCCCC2)C1` (stereo not drawn): the IC50 is 8.39 µM.

For the compound `CCCN(CCC)C(=O)C1CCCN(C(=O)Nc2ccc3nc(-c4ccco4)c(-c4ccco4)nc3c2)C1` (stereo not drawn), the IC50 is 2.5 µM.

With `CC(C)CNC(=O)C1CCCN(C(=O)Nc2ccc3nc(-c4ccco4)c(-c4ccco4)nc3c2)C1` (stereo not drawn), the half-maximal inhibitory concentration (IC50) turned out to be 8.36 µM.

The record behind these values is ChEMBL document CHEMBL1144617, “Quinoxalinylurea derivatives as a novel class of JSP-1 inhibitors” (Bioorg Med Chem Lett, 2007).
